Experimental data reported in publication PMC8193639 (Journal of the American Chemical Society, 2021).

What was measured:
[1] = biological target: T1, 14-3-3/ERα complex (Homo sapiens, UniProt P61981); experiment: Selectivity panel, FA protein titration; format: binding; conditions: 100 μM compound; C-terminal phosphorylation motif
T1 sequence (P61981 1-247): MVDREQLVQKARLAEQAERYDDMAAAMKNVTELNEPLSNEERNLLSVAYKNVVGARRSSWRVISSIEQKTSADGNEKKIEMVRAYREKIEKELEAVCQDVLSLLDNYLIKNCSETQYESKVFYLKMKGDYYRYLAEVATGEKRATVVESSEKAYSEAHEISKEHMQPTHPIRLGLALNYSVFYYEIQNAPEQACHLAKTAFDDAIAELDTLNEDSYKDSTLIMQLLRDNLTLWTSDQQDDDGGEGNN

[2] = biological target: T2, Pin1_72/14-3-3γ complex (Homo sapiens, UniProt P61981); experiment: biochemical
[3] = biological target: T2, Pin1_72/14-3-3γ complex; experiment: FA protein titration of 14-3-3γ in presence of 100 μM compound; format: binding
[4] = tested on: AS160/14-3-3γ complex; experiment: Selectivity panel, FA protein titration; format: binding; conditions: 100 μM fragment; Phe +1
[5] = biological target: T3, Mypt1_472/14-3-3γ (Homo sapiens, UniProt P61981); experiment: Selectivity panel, FA protein titration; format: binding; conditions: 100 μM fragment; Ser +1
T3 sequence (P61981 1-247): T1 sequence (P61981 1-247)

[6] = biological target: T4, 14-3-3γ (Homo sapiens, UniProt P61981); experiment: Thermal shift assay, 14-3-3γ alone; format: binding; conditions: compound added to 14-3-3γ alone
T4 sequence (P61981 1-247): T1 sequence (P61981 1-247)
Method in brief: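 Thermal shift assay as an orthogonal check of complex stabilization. Read-out is the 14-3-3γ melting temperature with test compound present. Protein is either alone or with acetylated Pin1 peptide added at 5 or 50 equiv.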

[7] = biological target: T5, B-Raf_729/14-3-3γ (Homo sapiens, UniProt P61981); experiment: Selectivity panel, FA protein titration; format: binding; conditions: 100 μM fragment; Glu +1
T5 sequence (P61981 1-247): T1 sequence (P61981 1-247)

[8] = tested on: p65pS45/14-3-3γ; experiment: Selectivity panel, FA protein titration; format: binding; conditions: 100 μM fragment; Ile +1
[9] = tested on: Abl1pT735/14-3-3γ; experiment: Selectivity panel, FA protein titration; format: binding; conditions: 100 μM fragment; Leu +1
[10] = biological target: T6, ERRγ_179/14-3-3γ (Homo sapiens, UniProt P61981); experiment: Selectivity panel, FA protein titration; format: binding; conditions: 100 μM fragment; Cys +1
T6 sequence (P61981 1-247): T1 sequence (P61981 1-247)

[11] = biological target: T7, C-Raf/14-3-3γ (Homo sapiens, UniProt P61981); experiment: Selectivity panel, FA protein titration; format: binding; conditions: 100 μM fragment; Thr +1
T7 sequence (P61981 1-247): T1 sequence (P61981 1-247)

[12] = biological target: T8, TBC1D237/14-3-3γ (Homo sapiens, UniProt P61981); experiment: Selectivity panel, FA protein titration; format: binding; conditions: 100 μM fragment; Gln +1
T8 sequence (P61981 1-247): T1 sequence (P61981 1-247)

[13] = biological target: 14-3-3/Pin1_72 complex (Homo sapiens, UniProt P61981); experiment: Cooperativity analysis, 2D FA protein titrations; format: binding
[14] = tested on: CFTRpS753/14-3-3γ; experiment: Selectivity panel, FA protein titration; format: binding; conditions: 100 μM fragment; Val +1

C=CC(C)(C)OC[C@H]1O[C@H](O[C@@H]2C3=C([C@H](C)COC(C)=O)C[C@H](O)[C@]3(C)/C=C3/[C@@H](COC)CC[C@H]3[C@@H](C)[C@H]2O)[C@H](O)[C@@H](OC(C)=O)[C@@H]1O [FCA, fusicoccin A, reference compound]
SF / complex stabilization [1]: 160 fold

Cc1cn(-c2ccc(C=O)cc2)cn1 [fragment 4]
EC50 [2]: > 1000 µM

O=Cc1ccc(-n2ccnc2-c2ccccc2)cc1Br [fragment 13]
EC50 [2]: 101 ± 6 µM | SF / complex stabilization [1]: not responsive to fragment stabilization | Kd [3]: 2160 ± 123 nM | SF (stabilization factor) ([3]; KD,DMSO/KD,compound, internal DMSO control, 100 μM fragment): 10.8 fold | SF / complex stabilization [4]: 1.2 to 2.7 fold

O=Cc1ccc(-n2ccnc2-c2cc(Br)ccc2F)cc1Br [fragment 27]
SF / complex stabilization [5]: no significant stabilization | effect on 14-3-3 melting temperature [6]: no significant effect | SF / complex stabilization [7]: no significant stabilization | EC50 [2]: 118 ± 7 µM | SF / complex stabilization [1]: not responsive to fragment stabilization | SF / complex stabilization [8]: no significant complex stabilization | SF / complex stabilization [9]: no significant complex stabilization | SF / complex stabilization [4]: 1.2 to 2.7 fold | SF / complex stabilization [10]: no significant stabilization | SF / complex stabilization [11]: abolishes any stabilizing effect | SF / complex stabilization [12]: no significant stabilization

O=Cc1ccc(-n2ccnc2-c2ccc(F)cc2F)cc1Br [fragment 28]
SF / complex stabilization [5]: no significant stabilization | concentration necessary to induce a 2-fold increase in PPI stabilization [13]: 1 µM | effect on 14-3-3 melting temperature [6]: no significant effect | SF / complex stabilization [7]: no significant stabilization | EC50 [2]: 79 ± 3 µM | SF / complex stabilization [1]: not responsive to fragment stabilization | SF / complex stabilization [8]: some stabilizing activity | SF / complex stabilization [9]: some stabilizing activity | SF / complex stabilization [4]: 1.2 to 2.7 fold | SF / complex stabilization [10]: no significant stabilization | SF / complex stabilization [11]: abolishes any stabilizing effect | SF / complex stabilization [14]: some stabilizing activity | SF / complex stabilization [12]: no significant stabilization
